{"source": "ChEMBL document CHEMBL1144027", "about": "“Synthesis and antimycobacterial evaluation of newer 1-cyclopropyl-1,4-dihydro-6-fluoro-7-(substituted secondary amino)-8-methoxy-5-(sub)-4-oxoquinoline-3-carboxylic acids” (Bioorg Med Chem, 2008)", "key": {"[1]": {"system": "Mycolicibacterium smegmatis", "experiment": "Antimycobacterial activity against Mycobacterium smegmatis MC2 by agar dilution method", "type": "functional", "procedure,_shortened": "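Agar dilution in Middlebrook 7H11 agar with OADC, run along NCCLS-recommended lines; M. smegmatis ATCC 14468 (MC2); MIC determined in duplicate.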"}, "Vero": {"system": "Vero", "experiment": "Cytotoxicity against african green monkey Vero cells after 72 hrs by MTT assay", "type": "cell-based", "details": "Chlorocebus sabaeus", "procedure,_shortened": "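Mammalian Vero cells exposed to compounds at 62.5 µg/ml for 72 h; viability read by cellular conversion of MTT to formazan (Cell Titer 96 non-radioactive proliferation assay).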"}, "[2]": {"experiment": "Selectivity index, ratio of IC50 for monkey Vero cells to MIC for Mycobacterium tuberculosis H37Rv", "type": "functional"}, "[3]": {"system": "Mycobacterium tuberculosis", "experiment": "Antimycobacterial activity against Mycobacterium tuberculosis ATCC 35801 infected in CD1 mouse assessed as bacterial load in lungs at 50 mg/kg, ip after 10 days", "type": "functional", "details": "route intraperitoneal", "procedure,_shortened": "(§1)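 Female CD-1 mice, 6 weeks old, six per group, infected IV via caudal vein with ~10⁷ viable organisms. Intraperitoneal treatment started 10 days after inoculation and ran 10 days. At 35 days post-infection, spleens and right lungs were homogenised and serially 10-fold diluted onto 7H10 agar, incubated 4 weeks at 37 °C in ambient air. CFU compared with vehicle-treated controls.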"}, "[4]": {"system": "Mycobacterium tuberculosis", "experiment": "Antimycobacterial activity against Mycobacterium tuberculosis ATCC 35801 infected in CD1 mouse assessed as bacterial load in spleen at 50 mg/kg, ip after 10 days", "type": "functional", "details": "route intraperitoneal", "procedure,_shortened": "as §1"}, "[5]": {"biological_target": "DNA gyrase subunit B (Mycobacterium smegmatis (strain ATCC 700084 / mc(2)155), UniProt A0QNE0)", "sequence (A0QNE0 whole entry)": "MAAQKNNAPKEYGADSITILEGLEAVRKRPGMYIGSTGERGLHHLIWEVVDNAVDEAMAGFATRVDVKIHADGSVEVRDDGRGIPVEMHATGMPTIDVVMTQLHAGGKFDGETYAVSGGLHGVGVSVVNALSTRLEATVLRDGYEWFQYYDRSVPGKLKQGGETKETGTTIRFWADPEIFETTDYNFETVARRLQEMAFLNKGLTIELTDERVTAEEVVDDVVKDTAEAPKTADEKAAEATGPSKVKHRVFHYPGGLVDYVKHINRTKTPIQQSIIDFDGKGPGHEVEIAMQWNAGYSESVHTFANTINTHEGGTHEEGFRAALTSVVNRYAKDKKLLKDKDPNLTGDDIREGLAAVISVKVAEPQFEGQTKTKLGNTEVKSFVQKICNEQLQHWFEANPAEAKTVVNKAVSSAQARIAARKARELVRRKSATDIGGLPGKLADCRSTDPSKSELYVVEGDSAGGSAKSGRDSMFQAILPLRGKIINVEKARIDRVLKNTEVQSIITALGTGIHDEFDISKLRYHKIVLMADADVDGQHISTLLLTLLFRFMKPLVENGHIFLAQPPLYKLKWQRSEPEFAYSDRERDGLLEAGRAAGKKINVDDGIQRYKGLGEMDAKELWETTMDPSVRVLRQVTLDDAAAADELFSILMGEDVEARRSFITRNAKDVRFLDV", "experiment": "Inhibition of Mycobacterium smegmatis MC2 DNA gyrase GyrB ATPase supercoiling activity", "set-up": "species or system Mycolicibacterium smegmatis", "procedure,_shortened": "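Gyrase purified from M. smegmatis MC2 cells; compounds in DMSO pre-incubated with enzyme, then 400 ng relaxed pUC18 added in 35 mM Tris-HCl pH 7.5, 5 mM MgCl2, 25 mM K glutamate, 2 mM spermidine, 2 mM ATP, BSA, tRNA, 5% glycerol; 30 min; heat-stopped 65 °C 15 min; agarose gel, ethidium bromide staining; ciprofloxacin 10 µg/ml and 5% DMSO controls.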"}, "Mus musculus [6]": {"system": "Mus musculus", "experiment": "Phototoxicity in Swiss albino mouse assessed as ear thickness at 140 mg/kg, po after 4 hrs of irradiation", "type": "organism-based", "set-up": "dose 140 mg/kg, route oral", "details": "in vivo", "procedure,_shortened": "(§2)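 Female Swiss albino mice (~2 months, 20-25 g), fasted ≥18 h, single 140 mg/kg oral gavage dose; groups of 6 (compound, lomefloxacin HCl 140 mg/kg, 0.5% carboxymethylcellulose vehicle 10 ml/kg); UV irradiation 4 h (~18 J/cm²) right after dosing; both ears scored for erythema, oedema, thickness pre-dose, at end of irradiation, and ~24-96 h; thickness given as mean of both ears ± SEM.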"}, "Mus musculus [7]": {"system": "Mus musculus", "experiment": "Phototoxicity in Swiss albino mouse assessed as ear thickness at 140 mg/kg, po after 24 hrs of irradiation", "type": "organism-based", "set-up": "dose 140 mg/kg, route oral", "details": "in vivo", "procedure,_shortened": "as §2"}, "Mus musculus [8]": {"system": "Mus musculus", "experiment": "Phototoxicity in Swiss albino mouse assessed as ear thickness at 140 mg/kg, po after 48 hrs of irradiation", "type": "organism-based", "set-up": "dose 140 mg/kg, route oral", "details": "in vivo", "procedure,_shortened": "as §2"}, "Mus musculus [9]": {"system": "Mus musculus", "experiment": "Phototoxicity in Swiss albino mouse assessed as ear thickness at 140 mg/kg, po after 72 hrs of irradiation", "type": "organism-based", "set-up": "dose 140 mg/kg, route oral", "details": "in vivo", "procedure,_shortened": "as §2"}, "Mus musculus [10]": {"system": "Mus musculus", "experiment": "Phototoxicity in Swiss albino mouse assessed as ear thickness at 140 mg/kg, po after 96 hrs of irradiation", "type": "organism-based", "set-up": "dose 140 mg/kg, route oral", "details": "in vivo", "procedure,_shortened": "as §2"}, "Mus musculus [11]": {"system": "Mus musculus", "experiment": "Phototoxicity in Swiss albino mouse assessed as erythema incidence at 140 mg/kg, po after 4 hrs of irradiation", "type": "organism-based", "set-up": "dose 140 mg/kg, route oral", "details": "in vivo", "procedure,_shortened": "as §2"}, "Mus musculus [12]": {"system": "Mus musculus", "experiment": "Phototoxicity in Swiss albino mouse assessed as erythema incidence at 140 mg/kg, po after 24 hrs of irradiation", "type": "organism-based", "set-up": "dose 140 mg/kg, route oral", "details": "in vivo", "procedure,_shortened": "as §2"}, "Mus musculus [13]": {"system": "Mus musculus", "experiment": "(§3) Phototoxicity in Swiss albino mouse assessed as erythema incidence at 140 mg/kg, po after 48 hrs of irradiation", "type": "organism-based", "set-up": "dose 140 mg/kg, route oral", "details": "in vivo", "procedure,_shortened": "as §2"}, "Mus musculus [14]": {"system": "Mus musculus", "experiment": "as §3", "type": "organism-based", "set-up": "dose 140 mg/kg, route oral", "details": "in vivo", "procedure,_shortened": "as §2", "remark": "listed apart in the source"}, "Mus musculus [15]": {"system": "Mus musculus", "experiment": "Phototoxicity in Swiss albino mouse assessed as erythema incidence at 140 mg/kg, po after 96 hrs of irradiation", "type": "organism-based", "set-up": "dose 140 mg/kg, route oral", "details": "in vivo", "procedure,_shortened": "as §2"}, "[16]": {"system": "Mycobacterium tuberculosis", "experiment": "Antimycobacterial activity against Mycobacterium tuberculosis H37Rv by agar dilution method", "type": "functional", "procedure,_shortened": "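Agar dilution MIC on Middlebrook 7H11 agar with OADC, following the NCCLS-recommended approach, run in duplicate. The MDR clinical isolate was resistant to isoniazid, rifampicin, ethambutol and ofloxacin.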"}}, "data": [{"smiles": "COc1ccc(CC2C3=C(CCCC3)CCN2c2c(F)c([N+](=O)[O-])c3c(=O)c(C(=O)O)cn(C4CC4)c3c2OC)cc1", "note": "(configuration not stated)", "values": [{"measurement": "MIC", "setting": "[1]", "result": 0.68, "unit": "µM"}, {"measurement": "IC50", "setting": "Vero", "result": 108, "unit": "µM"}, {"measurement": "Selectivity index", "setting": "[2]", "result": 676.31}, {"measurement": "Activity", "setting": "[3]", "result": 5.41}, {"measurement": "Activity", "setting": "[4]", "result": 6.1}, {"measurement": "IC50", "setting": "[5]", "result": 51.9, "unit": "µM"}, {"measurement": "Activity", "setting": "Mus musculus [6]", "result": 0.33, "unit": "mm"}, {"measurement": "Activity", "setting": "Mus musculus [7]", "result": 0.32, "unit": "mm"}, {"measurement": "Activity", "setting": "Mus musculus [8]", "result": 0.33, "unit": "mm"}, {"measurement": "Activity", "setting": "Mus musculus [9]", "result": 0.33, "unit": "mm"}, {"measurement": "Activity", "setting": "Mus musculus [10]", "result": 0.32, "unit": "mm"}, {"measurement": "Activity", "setting": "Mus musculus [11]", "result": "Non-toxic"}, {"measurement": "Activity", "setting": "Mus musculus [12]", "result": "Non-toxic"}, {"measurement": "Activity", "setting": "Mus musculus [13]", "result": "Non-toxic"}, {"measurement": "Activity", "setting": "Mus musculus [14]", "result": "Non-toxic"}, {"measurement": "Activity", "setting": "Mus musculus [15]", "result": "Non-toxic"}, {"measurement": "MIC", "setting": "[16]", "result": 0.16, "unit": "µM"}]}]}
